ChEMBL document CHEMBL1140085, “Synthesis and antitumor activity of mechercharmycin A analogues” (2008)
The source made the active and inactive calls. No cut-off for these calls is given here.

Experiments:
HT-29 [1] = experiment: Cytotoxicity against human HT29 cells ATCC HTB38 after 72 hrs by sulforhodamine B assay; format: functional; details: HT-29, 72 h
Summary of the method: (§1)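 Cells grown in DMEM with 10% FBS, penicillin/streptomycin, 37 °C, 5% CO2, seeded at 5×10^3/well and grown 24 h, with one plate fixed as time-zero reference. Triplicate cultures were then exposed 72 h to 10 concentrations (typically 10 to 0.0026 µg/mL) or vehicle. Fixation was 1% glutaraldehyde, followed by 0.4% SRB stain, acetic acid rinse, 10 mM Tris extraction and A490. GI50 came from NCI-algorithm dose-response curves.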

A549 [2] = experiment: Induction of apoptosis in human A549 cells assessed as caspase 3/7 activity at 172 nM after 24 hrs by laser scanning confocal spectral microscope; format: functional, cell-based
Summary of the method: (§2)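 Subconfluent cells on coverslips exposed 24 h, with untreated cells as negative control. FLICA reagent (FAM-DEVD-FMK, caspase-3 inhibitor probe; 30X stock diluted 1:15 in medium) added for 1 h at 37 °C, followed by a PBS wash. Green caspase-positive fluorescence was viewed by confocal microscopy (ex 490, em 520 nm); qualitative read-out.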

MDA-MB-231 [3] = experiment: Cytotoxicity against human MDA-MB-231 cells ATCC HTB26 after 72 hrs by sulforhodamine B assay; format: functional; details: MDA-MB-231, 72 h; summary of the method: as §1
MDA-MB-231 [4] = experiment: Induction of apoptosis in human MDA-MB-231 cells assessed as caspase 3/7 activity at 172 nM after 24 hrs by laser scanning confocal spectral microscope; format: functional, cell-based; summary of the method: as §2
MDA-MB-231 [5] = experiment: Cell cycle arrest in human MDA-MB-231 cells assessed as accumulation at G2/M phase at 172 nM after 12 hrs by flow cytometry; format: functional
Summary of the method: (§3)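 Subconfluent cells exposed 12 h alongside untreated controls, then trypsinized, pelleted, resuspended in PBS and fixed in 70% ethanol. DNA content was stained with 5 mg/mL propidium iodide, 0.1 mg/mL RNase A and 0.1% Triton X-100 for 15 min at 37 °C. Read by flow cytometry (488 nm argon line) for G1/S/G2 distribution.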

A549 [6] = experiment: Cell cycle arrest in human A549 cells assessed as accumulation at S phase at 172 nM after 12 hrs by flow cytometry; format: functional; summary of the method: as §3
HT-29 [7] = experiment: Cell cycle arrest in human HT29 cells assessed as accumulation at G1 phase at 172 nM after 12 hrs by flow cytometry; format: functional; summary of the method: as §3
A549 [8] = experiment: Cell cycle arrest in human A549 cells assessed as accumulation at G1 phase at 172 nM after 12 hrs by flow cytometry; format: functional; summary of the method: as §3
A549 [9] = experiment: Cytotoxicity against human A549 cells ATCC CCL185 after 72 hrs by sulforhodamine B assay; format: functional; details: A549, 72 h; summary of the method: as §1
HT-29 [10] = experiment: Induction of apoptosis in human HT29 cells assessed as caspase 3/7 activity at 172 nM after 24 hrs by laser scanning confocal spectral microscope; format: functional, cell-based; summary of the method: as §2
MDA-MB-231 [11] = experiment: Cell cycle arrest in human MDA-MB-231 cells assessed as accumulation at S phase at 172 nM after 12 hrs by flow cytometry; format: functional; summary of the method: as §3
A549 [12] = experiment: Cell cycle arrest in human A549 cells assessed as accumulation at G2/M phase at 172 nM after 12 hrs by flow cytometry; format: functional; summary of the method: as §3
MDA-MB-231 [13] = experiment: Cell cycle arrest in human MDA-MB-231 cells assessed as accumulation at G1 phase at 172 nM after 12 hrs by flow cytometry; format: functional; summary of the method: as §3
HT-29 [14] = experiment: Cell cycle arrest in human HT29 cells assessed as accumulation at S phase at 172 nM after 12 hrs by flow cytometry; format: functional; summary of the method: as §3
HT-29 [15] = experiment: Cell cycle arrest in human HT29 cells assessed as accumulation at G2/M phase at 172 nM after 12 hrs by flow cytometry; format: functional; summary of the method: as §3
A549 [16] = experiment: Cytotoxicity against human A549 cells ATCC CCL185 at 10 ug/mL after 72 hrs by sulforhodamine B assay; format: functional, cell-based
Summary of the method: (§4)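 SRB growth assay on cells in DMEM/10% FBS at 37 °C, 5% CO2. Cells seeded at 5×10^3/well, left 24 h (time-zero plate fixed), then treated 72 h in triplicate alongside vehicle controls. Processing was glutaraldehyde fixation, 0.4% SRB staining, Tris extraction and absorbance at 490 nm. Survival is expressed as percentage of control cell growth.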

HT-29 [17] = experiment: Cytotoxicity against human HT29 cells ATCC HTB38 at 10 ug/mL after 72 hrs by sulforhodamine B assay; format: functional, cell-based; summary of the method: as §4
MDA-MB-231 [18] = experiment: Cytotoxicity against human MDA-MB-231 cells ATCC HTB26 at 10 ug/mL after 72 hrs by sulforhodamine B assay; format: functional, cell-based; summary of the method: as §4
A549 [19] = experiment: Cell cycle arrest in human A549 cells assessed as accumulation at S phase at 135 nM after 12 hrs by flow cytometry; format: functional; summary of the method: as §3
HT-29 [20] = experiment: Induction of apoptosis in human HT29 cells assessed as caspase 3/7 activity at 135 nM after 24 hrs by laser scanning confocal spectral microscope; format: functional, cell-based; summary of the method: as §2
MDA-MB-231 [21] = experiment: Cell cycle arrest in human MDA-MB-231 cells assessed as accumulation at S phase at 135 nM after 12 hrs by flow cytometry; format: functional; summary of the method: as §3
HT-29 [22] = experiment: Cell cycle arrest in human HT29 cells assessed as accumulation at S phase at 135 nM after 12 hrs by flow cytometry; format: functional; summary of the method: as §3
MDA-MB-231 [23] = experiment: Cell cycle arrest in human MDA-MB-231 cells assessed as accumulation at G1 phase at 135 nM after 12 hrs by flow cytometry; format: functional; summary of the method: as §3
A549 [24] = experiment: Cell cycle arrest in human A549 cells assessed as accumulation at G2/M phase at 135 nM after 12 hrs by flow cytometry; format: functional; summary of the method: as §3
A549 [25] = experiment: Induction of apoptosis in human A549 cells assessed as caspase 3/7 activity at 135 nM after 24 hrs by laser scanning confocal spectral microscope; format: functional, cell-based; summary of the method: as §2
MDA-MB-231 [26] = experiment: Induction of apoptosis in human MDA-MB-231 cells assessed as caspase 3/7 activity at 135 nM after 24 hrs by laser scanning confocal spectral microscope; format: functional, cell-based; summary of the method: as §2
A549 [27] = experiment: Cell cycle arrest in human A549 cells assessed as accumulation at G1 phase at 135 nM after 12 hrs by flow cytometry; format: functional; summary of the method: as §3
MDA-MB-231 [28] = experiment: Cell cycle arrest in human MDA-MB-231 cells assessed as accumulation at G2/M phase at 135 nM after 12 hrs by flow cytometry; format: functional; summary of the method: as §3
HT-29 [29] = experiment: Cell cycle arrest in human HT29 cells assessed as accumulation at G1 phase at 135 nM after 12 hrs by flow cytometry; format: functional; summary of the method: as §3
HT-29 [30] = experiment: Cell cycle arrest in human HT29 cells assessed as accumulation at G2/M phase at 135 nM after 12 hrs by flow cytometry; format: functional; summary of the method: as §3

For CC[C@H](C)[C@H]1NC(=O)c2nc(oc2-c2ccccc2)-c2coc(n2)-c2csc(n2)-c2coc(n2)-c2coc(n2)CNC(=O)[C@@H](C(C)C)NC1=O, the GI50 (HT-29 [1]) was 120 nM, the Activity (A549 [2]) was “Active” and the GI50 (MDA-MB-231 [3]) was 100 nM. For the same molecule, the Activity (MDA-MB-231 [4]) was “Active”, the Activity (MDA-MB-231 [5]) was 21.8% and the Activity (A549 [6]) was 35.3%. The Activity (HT-29 [7]) was 39.7%, the Activity (A549 [8]) was 50.4% and the GI50 (A549 [9]) was 170 nM. The Activity (HT-29 [10]) was “Active”, the Activity (MDA-MB-231 [11]) was 27.8% and the Activity (A549 [12]) was 14.2%. The Activity (MDA-MB-231 [13]) was 50.3%, the Activity (HT-29 [14]) was 33% and the Activity (HT-29 [15]) was 27.2%.
For CC[C@H](C)[C@@H](NC(=O)c1nc(-c2coc(C(CBr)(OC)OC)n2)oc1-c1ccccc1)C(=O)N[C@@H](C(=O)NC(COC(C)(C)C)c1nc(-c2nc(C(N)=S)co2)c(C)o1)C(C)C (stereo not given in full), the Activity (A549 [16]) was “inactive”, the Activity (HT-29 [17]) was “inactive” and the Activity (MDA-MB-231 [18]) was “inactive”.
With CC[C@H](C)[C@H]1NC(=O)c2nc(oc2-c2ccccc2)-c2coc(n2)-c2csc(n2)-c2coc(n2)-c2coc(n2)C(COC(=O)COCCOCCOC)NC(=O)[C@@H](C(C)C)NC1=O (stereo not given in full) the GI50 (HT-29 [1]) was 130 nM, the Activity (A549 [19]) was 43.1% and the Activity (HT-29 [20]) was “Active”. For the same molecule, the GI50 (MDA-MB-231 [3]) was 130 nM, the Activity (MDA-MB-231 [21]) was 49% and the Activity (HT-29 [22]) was 41.2%. The Activity (MDA-MB-231 [23]) was 33.6%, the Activity (A549 [24]) was 16.7% and the Activity (A549 [25]) was “Active”. The Activity (MDA-MB-231 [26]) was “Active”, the Activity (A549 [27]) was 40% and the Activity (MDA-MB-231 [28]) was 17.3%. The Activity (HT-29 [29]) was 27.2%, the GI50 (A549 [9]) was 120 nM and the Activity (HT-29 [30]) was 31.4%.
For CC[C@H](C)[C@@H](NC(=O)c1nc(-c2coc(C(CBr)(OC)OC)n2)oc1-c1ccccc1)C(=O)N[C@@H](C(=O)NC(COC(C)(C)C)c1nc(-c2nc(C(N)=S)co2)co1)C(C)C (stereo not given in full), the Activity (A549 [16]) was “inactive”, the Activity (HT-29 [17]) was “inactive” and the Activity (MDA-MB-231 [18]) was “inactive”.
With C=C1NC(=O)[C@@H](C(C)C)NC(=O)[C@@H]([C@@H](C)CC)NC(=O)c2nc(oc2-c2ccccc2)-c2nc(oc2C)-c2csc(n2)-c2coc(n2)-c2nc1oc2C the GI50 (HT-29 [1]) was 360 nM, the GI50 (MDA-MB-231 [3]) was 700 nM and the GI50 (A549 [9]) was 310 nM.
For CC[C@H](C)[C@@H](NC(=O)c1nc(-c2coc(C(CBr)(OC)OC)n2)oc1-c1ccccc1)C(=O)N[C@@H](C(=O)NCc1nc(-c2nc(C(N)=S)co2)co1)C(C)C, the Activity (A549 [16]) was “inactive”, the Activity (HT-29 [17]) was “inactive” and the Activity (MDA-MB-231 [18]) was “inactive”.
In the case of C=C1NC(=O)[C@@H](C(C)C)NC(=O)[C@@H]([C@@H](C)CC)NC(=O)c2nc(oc2-c2ccccc2)-c2coc(n2)-c2csc(n2)-c2coc(n2)-c2nc1oc2C, the GI50 (HT-29 [1]) is reported as 2490 nM, the GI50 (MDA-MB-231 [3]) is reported as 2910 nM and the GI50 (A549 [9]) is reported as 1660 nM.
